# Bioassay records as filed in PubChem.
# This is a sample that favours compounds with a hit; in the whole collection about 1.5% have one here.
# INS-1E GSIS act: primary screen for activators of insulin secretion dependent on glucose, INS-1E cells, GLuc reporter luminescence | INS-1E GLuc reporter insulin secretion, 2-3 h | activation, % at 16.6 µM | hit rate 0.61% among 370,000;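 active means lowest replicate activation of at least 40%, so every replicate reaches that level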;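 further: 0% = median of neutral control wells and 100% = median of IBMX positive control wells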
# S100A4 inh HTS: S100A4-myosin IIA interaction inhibition. inhibition, % at 10.7 µM. hit rate 0.14% among 360,000. S100A4/TAMRA-MyoIIA peptide fluorescence polarization;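 active means mean inhibition of at least 70% across replicates, with every replicate also reaching that level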
#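 Material: S100A4 monomer (human). Medium: Calcium-containing HEPES buffer, pH 7.2. Probe or stimulus: labelled myosin peptide probe, 5 nM. Compound dosing: one concentration per compound. Timing: polarization read 5 min after assay mix addition, stable 5–60 min. Benchmarks: DMSO as neutral control, TFP as positive control.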
# AF4-AF9 inh: MLL-AF4/AF9 protein interaction inhibition | P42568 | AlphaScreen, biotin-AF4 peptide binding to FLAG-AF9 | inhibition, % at 10 µM | hit rate 0.47% among 350,000;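 active means every replicate reaching a set inhibition limit, whatever the replicate mean, cut at about 25% in these data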;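 further: 0% = plate neutral control median and 100% = total signal loss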
# Target sequence (P42568 whole entry, looked up): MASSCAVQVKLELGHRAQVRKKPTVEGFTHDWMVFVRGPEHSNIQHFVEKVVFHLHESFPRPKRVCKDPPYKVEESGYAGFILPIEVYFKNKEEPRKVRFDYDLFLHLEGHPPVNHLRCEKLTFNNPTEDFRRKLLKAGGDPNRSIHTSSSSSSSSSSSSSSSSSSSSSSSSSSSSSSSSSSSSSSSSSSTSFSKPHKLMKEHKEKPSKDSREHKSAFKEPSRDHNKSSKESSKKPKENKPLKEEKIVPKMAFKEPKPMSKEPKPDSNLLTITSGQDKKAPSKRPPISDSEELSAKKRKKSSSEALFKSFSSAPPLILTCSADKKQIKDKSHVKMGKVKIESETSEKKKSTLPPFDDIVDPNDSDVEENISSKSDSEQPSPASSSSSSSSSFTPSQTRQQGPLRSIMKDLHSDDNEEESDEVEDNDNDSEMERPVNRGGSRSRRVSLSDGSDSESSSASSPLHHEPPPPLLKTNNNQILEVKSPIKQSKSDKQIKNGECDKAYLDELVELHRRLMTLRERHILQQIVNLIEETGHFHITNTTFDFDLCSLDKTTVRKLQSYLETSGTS
# ERAP1 HTS inh: blocks human ERAP1 aminopeptidase activity. Q9NZ08. hit rate 0.15% among 340,000. inhibition, % at 10.7 µM. AID 652197. recombinant ERAP1, Leu-AMC fluorescence, 60 min;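 active means mean replicate inhibition of at least 30%, or all replicates individually reaching that 30% level; inactive means mean below 30% and not every replicate reaching it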;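 further: 0% = neutral control wells and 100% = L-leucinethiol positive control wells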
# RAD52 anneal inh: inhibitors of human RAD52 DNA annealing | recombinant RAD52 DNA annealing, FRET fluorescence | hit rate 0.46% among 360,000 | AID 651710 | P43351 | inhibition, % at 18.7 µM;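 active means every replicate showing at least 50% inhibition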
# * hit, by the source's call; ? = inconclusive; . = no result shown; ! = not confirmed by another sample.
SMILES,INS-1E GSIS act,S100A4 inh HTS,AF4-AF9 inh,ERAP1 HTS inh,RAD52 anneal inh
COc1ccc(C2=NN(CCC(=O)NC3CCCCCC3)C(=O)CC2)cc1,-3,-3,-4,2,-13
C[C@@H]1CCCCO[C@@H](CN(C)Cc2ccc3c(c2)OCO3)[C@@H](C)CN([C@H](C)CO)C(=O)c2cc(NS(=O)(=O)c3ccc(Cl)cc3)ccc2O1,-13,-7,1,-2,31
COc1ccc(C(C#N)=C2C=C(Cl)C(=NO)C=C2Cl)cc1,-20,-1,4,0,-16
CCOC(=O)c1sc2nc(-c3ccccc3)ccc2c1N,76*,.,.,.,.
COC1C=COC2(C)Oc3c(C)c(O)c4c(O)c(c(CN5CCN(C)CC5)c(O)c4c3C2=O)NC(=O)C(C)=CC=CC(C)C(O)C(C)C(O)C(C)C(OC(C)=O)C1C (stereo not given),.,4,0,4,-49
Cc1cccc(S(=O)(=O)N2C[C@@H]3N[C@H](C2)C3c2ccc(-c3cncnc3)cc2)c1 (stereo not given in full),11,.,.,.,.
Cc1cc(C(=O)c2ccccc2)cc(C)c1O,.,1,-6,1,-10
CNc1ncnc2sc(-c3ccccc3)cc12,4,3,-2,-2,-7
Oc1cccc(/C=N/Nc2cc(N3CCCC3)nc(N3CCCC3)n2)c1,17,.,.,.,.
CCCCCn1c2c(c(=N)c3ccccc31)CCC2,-36,-15,-4,10,-8
Cc1oc2ccc(NS(=O)(=O)c3ccccc3)cc2c1C(=O)Nc1ccccc1,-26,-5,0,2,-6
O=C(CN1C(=O)NC2(CCCC2)C1=O)Oc1ccc2ccc(=O)oc2c1,5,-2,-4,57*,-11
Cc1cccc(Cn2ccc(-c3ccc(Cl)cc3)c(C#N)c2=O)c1,95*,.,.,.,.
CCOc1ccc(C(=O)NCC(=O)Nc2cc(C)ccn2)cc1OCC,44*,-4,1,-2,-10
O=C(N/N=C/c1ccco1)c1cc(-c2ccc3ccccc3c2)n[nH]1,83*,.,.,.,.
CC(/C=C/C=C/c1ccccc1)=N/NC(=O)CNc1ccccc1C,136*,.,.,.,.
OCCNc1nc(Nc2ccc(Br)cc2)nc2ccccc12,-1,3,13,3,6
Cc1ccc(C(=O)NCC(=O)Nc2cc(C)ccn2)cc1,-6,-5,-17,-4,-19
CS(=O)(=O)N1CCCCN2[C@H](CO)[C@@H](c3ccc(C4=CCCC4)cc3)[C@H]2C1,17,.,28*,.,.
CCCCCn1c(SCC(=O)OC)nc2c1c(=O)[nH]c(=O)n2C,68*,-5,-13,5,-4
O=C(Nc1ccccc1F)N1C[C@@H]2[C@H](c3ccccc31)[C@@H](CO)N2C(=O)c1ccccc1F,1,2,-7,1,-7
Cn1c(=O)c(C(=O)NNC(=O)c2cccc(Cl)c2)c(O)c2ccccc21,545*,2,0,-4,-2
Clc1ccc(OCCn2ccnc2)c(Cl)c1,49*,.,.,.,.
C1CCCCCC2(CCCCC1)OCC(CN1CCOCC1)O2 (stereo not given),-10,.,.,.,.
Cc1nn(-c2ccccc2)c(N)c1N=Nc1ccccc1,-14,1,31*,2,-3
SMILES,INS-1E GSIS act,S100A4 inh HTS,AF4-AF9 inh,ERAP1 HTS inh,RAD52 anneal inh
O=[N+]([O-])c1cccc(/C=N/n2c(-c3cccnc3)n[nH]c2=S)c1,54*,.,.,.,.
O=C(Cn1c(=O)oc2cc(S(=O)(=O)NCc3ccccc3)ccc21)N1CCCC1,-8,1,29*,.,3
C#CCOCCOCCOCCNc1nc(N2CCN(C(=O)CCCCCCCCCCNC(=O)Cn3cc(CCCCCN)nn3)CC2)nc(N2CCN(C(=O)CCCCCCCCCCNC(=O)Cn3cc(C[C@@H](C)O)nn3)CC2)n1,-17,-8,.,-8,52*
CC(=O)Nc1cccc2c1O[C@H](CN(C)C(=O)OC(C)(C)C)[C@H](C)CN(C)C2=O,0,.,.,.,.
CCCNC(=O)[C@@H]1[C@@H](CO)[C@@H]2Cn3c(cccc3=O)[C@H]1N2CCC(F)(F)F,3,123*,2,3,5
CCN(CC)C(=O)Cn1c(=O)oc2ccccc21,42*,15,-2,2,2
CN(C)Cc1cn(CC[C@@H]2CC[C@H](NC(=O)Cc3cccnc3)[C@H](CO)O2)nn1,7,-2,-3,0,-8
COc1ccc(OC)c(NC(=O)CSc2ncnc3sc(C)cc23)c1,7,-6,-3,4,-17
CCNc1nc(NC(N)=S)nc(NC(C)(C)C)n1,70*,30,-1,-1,-3
CCOc1ccc(/C=C2/Sc3ccc(C(=O)NCC4CCCO4)cc3N(C)C2=O)cc1OC (stereo not given),40*,-1,6,2,-14
C[C@@H]1CN([C@@H](C)CO)C(=O)Cc2cc(NC(=O)Nc3ccc4c(c3)OCO4)ccc2O[C@H]1CN(C)CC1CCCCC1,0,-17,27*,1,23
CCCC(=O)N1CC2(CN(C(C)=O)C2)c2c(n(C)c3cc(OC)ccc23)[C@H]1CO,44,.,.,.,.
CCOc1nc(NC(=O)NS(=O)(=O)Oc2cccc(Cl)c2)nc(-c2ccccc2)n1,19,.,.,.,.
Cc1noc(C)c1NC(=O)Nc1ccc2c(c1)C(=O)N([C@@H](C)CO)C[C@H](C)[C@@H](CN(C)C(=O)Nc1ccccc1)OCCCC[C@H](C)O2,-6,-4,-2,-1,1
COc1ccccc1S(=O)(=O)N1C[C@@H]2N[C@H](C1)C2c1ccc(-c2cccc(F)c2)cc1 (stereo not given in full),5,?,3,-10,11
COc1ccc(N2c3ccccc3CN(Cc3ccccc3)[C@@H](C)[C@H]2Cc2cccnc2)cc1,-9,-1,25*,-3,0
COc1ccc(CNC(=O)C[C@@H]2CC[C@@H](NC(=O)CN(C)C)[C@H](CO)O2)cc1,17,-4,1,0,-4
